Shown are actives, neighbours in structure and some others; about 2.9% of the full set was active somewhere.
PfM18AAP inh: PfM18AAP enzyme inhibition; recombinant PfM18AAP, H-Glu-NHMec fluorogenic cleavage; inhibition, % at 7.35 µM; 290,000 tested, 1.2% active; AID 1822;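 active = inhibition above the campaign mean inhibition over all tested compounds plus 3 SD, cut at about 28% in these data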;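 also: 0% = plate median of test compound wells and 100% = 2 mM ZnCl2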
ZTA counter: blocks Epstein-Barr virus ZTA, an EBNA-1 counter-screen; P03206; ZTA-DNA binding, fluorescence polarization; inhibition, % at 11 µM; 320,000 tested, 0.15% active; in the data active = inhibition above about 33%
UBC13 inh: blocks human UBC13 polyubiquitin chain formation. TR-FRET. inhibition, % at 20 µM. 330,000 tested, 0.47% active; in the data active = inhibition above about 45%, passing the limit was not always enough
Apaf-1 inh: human Apaf-1 inhibition; reconstituted apoptosome caspase-3 activity, DEVD-Rh110 fluorescence; inhibition, % at 20 µM; 330,000 tested, 0.71% active; active = inhibition of at least 40% at 20 µM;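 also: plate controls were DMSO wells for no effect and DEVD-CHO caspase inhibitor wells for full effect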
Target sequence (O14727 whole entry, looked up): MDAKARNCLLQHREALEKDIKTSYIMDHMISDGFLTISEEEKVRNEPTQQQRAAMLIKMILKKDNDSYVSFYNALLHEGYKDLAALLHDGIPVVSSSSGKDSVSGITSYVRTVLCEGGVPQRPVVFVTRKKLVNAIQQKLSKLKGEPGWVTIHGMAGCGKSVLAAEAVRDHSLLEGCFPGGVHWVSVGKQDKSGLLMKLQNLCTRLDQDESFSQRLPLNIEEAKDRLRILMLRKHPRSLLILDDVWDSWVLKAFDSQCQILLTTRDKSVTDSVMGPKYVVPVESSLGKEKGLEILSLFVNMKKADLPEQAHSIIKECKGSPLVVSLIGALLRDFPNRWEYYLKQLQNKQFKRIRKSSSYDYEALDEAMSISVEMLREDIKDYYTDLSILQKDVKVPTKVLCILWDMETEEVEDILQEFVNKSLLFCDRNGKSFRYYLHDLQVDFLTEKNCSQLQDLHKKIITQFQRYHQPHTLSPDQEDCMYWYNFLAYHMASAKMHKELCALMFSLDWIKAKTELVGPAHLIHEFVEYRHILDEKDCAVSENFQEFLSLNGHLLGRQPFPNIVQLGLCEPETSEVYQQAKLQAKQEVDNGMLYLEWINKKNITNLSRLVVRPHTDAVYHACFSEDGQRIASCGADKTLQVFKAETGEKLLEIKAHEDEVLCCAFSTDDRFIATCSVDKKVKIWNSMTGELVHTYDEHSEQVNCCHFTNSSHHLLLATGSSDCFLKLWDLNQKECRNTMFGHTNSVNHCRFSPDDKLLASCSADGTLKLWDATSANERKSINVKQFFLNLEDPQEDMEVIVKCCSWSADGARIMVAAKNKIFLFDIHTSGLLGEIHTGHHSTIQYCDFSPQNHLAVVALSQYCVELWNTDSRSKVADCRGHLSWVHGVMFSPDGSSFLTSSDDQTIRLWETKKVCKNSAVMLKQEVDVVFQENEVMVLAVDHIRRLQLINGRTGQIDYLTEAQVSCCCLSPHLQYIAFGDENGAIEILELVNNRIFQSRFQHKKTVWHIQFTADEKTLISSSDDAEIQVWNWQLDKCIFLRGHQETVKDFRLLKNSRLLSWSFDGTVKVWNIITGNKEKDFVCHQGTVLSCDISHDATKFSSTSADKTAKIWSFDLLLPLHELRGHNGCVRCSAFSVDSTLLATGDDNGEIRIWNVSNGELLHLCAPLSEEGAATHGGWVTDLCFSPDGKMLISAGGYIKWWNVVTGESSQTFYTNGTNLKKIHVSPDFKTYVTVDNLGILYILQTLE
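Medium: Hepes buffer, pH 7.5 / System: biochemical Apaf-1 apoptosome reconstitution / Measured by: Rh110 fluorescence, excitation 480 nm, emission 540 nm / Times: compound with Apaf-1, dATP, procaspase-3 30 min, then 50 min reaction, room temperature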
PfG6PD inh: PfG6PD (Plasmodium falciparum) enzyme inhibition. PfGluPho enzyme, NADPH resazurin-diaphorase fluorescence. inhibition, % at 20 µM. 350,000 tested, 0.78% active. AID 504690;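 active = inhibition reaching at least a set limit at 20 µM in the primary screen, cut at about 59% in these data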;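 also: 0% = DMSO wells with substrate and 100% = DMSO wells lacking glucose-6-phosphate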
EBNA-1 inh: blocks EBNA-1 binding to DNA; AID 1950; inhibition, % at 14.8 µM; 300,000 tested, 0.34% active; EBNA-1 DNA binding, fluorescence polarization; in the data active = inhibition above about 28%
EBNA-1 confirm: EBNA-1 (EBV) inhibition, confirmation. shares compounds with EBNA-1 inh. AID 2292. Recombinant EBNA-1 DBD, Cy5-DNA fluorescence polarization. 830 tested, 35% active. inhibition, % at 14.8 µM;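 active = mean inhibition across replicates above a set limit taken from the earlier primary screen, cut at about 28% in these data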;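 also: plate controls were EBNA-1 protein with DMSO for no effect and wells lacking EBNA-1 for full effect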
ZTA counter trip: counter-screen for EBNA-1 inhibitors: Epstein-Barr virus ZTA inhibitors, triplicate; shares compounds with EBNA-1 inh; AID 2328; Zta-ZRE DNA binding, Cy5 fluorescence polarization; inhibition, % at 11.1 µM; 830 tested, under 10 active;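 active = mean inhibition over triplicates above a set limit taken from the primary EBNA-1 screen, cut at about 37% in these data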;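 also: purified full length Zta protein with Cy5 labeled ZRE DNA probe; 0% = Zta with DMSO and 100% = wells lacking Zta protein; inhibitors lower polarization by freeing the labeled DNA probe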
Active calls of the source: *; . = no result given.

SMILES	PfM18AAP inh	ZTA counter	UBC13 inh	Apaf-1 inh	PfG6PD inh	EBNA-1 inh	EBNA-1 confirm	ZTA counter trip
COc1ccc(NC(=O)C[C@H]2C(=O)N(C3CCCCC3)C[C@@H]2C)cc1	.	.	.	.	4.2	.	.	.
O=C(Nc1ccc2oc(=O)ccc2c1)c1ccc(-c2cccc(Cl)c2)o1	0.8	4.6	-11.1	8.7	-3.3	31.8*	25.3	21.1
O=C(C[C@H]1C(=O)N(C2CCCCC2)C[C@@H]1c1ccccc1)Nc1ccc(Br)cc1	.	.	.	.	16.6	.	.	.
CC12CCC(=O)C=C1CCC1C2CCC2(C)C(c3csc(N)n3)CCC12 (stereo unspecified)	.	.	.	.	7.4	.	.	.
Cc1c(C(=O)NCc2ccc3c(c2)OCO3)sc2nc(-c3ccc(F)cc3)cn12	-17.6	-5.0	-1.3	6.9	5.1	36.8*	7.7	4.5
CC(NC(=O)CN1C(=O)NC2(CCCCCC2)C1=O)c1ccccc1Cl (stereo unspecified)	.	-2.4	8.3	3.7	4.9	.	.	.
Cc1cc(C)cc(NC(=O)C2CCCN(S(=O)(=O)c3c(C)noc3C)C2)c1 (stereo unspecified)	-0.9	-4.6	-3.8	14.2	16.9	43.9*	3.1	1.9
CC(C)CNC(=S)N(Cc1ccco1)Cc1cc2cc3c(cc2[nH]c1=O)OCCO3	0.7	7.1	2.4	11.2	20.7	61.2*	2.3	16.9
O=C(NCc1csc(-c2cccs2)n1)c1cccc(Cl)c1	-5.8	-1.7	-0.2	-6.1	-3.9	-16.4	.	.
COc1ccc(NC(=O)CCC(=O)c2cccs2)cc1S(=O)(=O)Nc1ccc(Cl)cc1	0.4	16.2	8.0	5.8	4.8	33.8*	16.9	-0.2
OCC[C@@H]1C[C@H](O)[C@@H](O)[C@@]2(CCc3ccccc3CO2)O1	-3.4	-0.5	-4.8	0.1	-2.7	-9.8	.	.
O=C1CC(SC(=NCc2ccc3c(c2)OCO3)Nc2ccccc2)C(=O)N1c1ccccc1 (stereo unspecified)	4.6	7.9	7.8	6.8	-18.9	43.5*	-11.6	-9.1
O=c1cc(CNc2ccc(Br)cc2)nc2sccn12	1.9	2.8	9.1	-4.9	10.8	2.8	.	.
Cc1ccc(C)c(S(=O)(=O)N2CCN(C(=O)CN3C(=O)C4CC=CCC4C3=O)CC2)c1 (stereo unspecified)	.	.	-1.4	2.4	-4.8	.	.	.
C/C(=N\Nc1ccc(Cl)c(C(=O)O)c1)c1ccc(N2CCOCC2)cc1	18.5	-3.3	-12.8	4.1	-1.8	-15.9	.	.
O=C(Cn1cnc2ccccc2c1=O)Nc1nc2ccccc2s1	-0.6	5.3	-0.1	2.1	-17.9	45.2*	54.8*	1.6
CCCNC(=O)NC(=O)CSc1cccc(C(F)(F)F)c1	4.2	-17.0	2.1	9.4	-6.9	5.5	.	.
COc1ccc(S[C@@H](CCN2CC[C@H](NC(=O)OCc3ccccc3)CCC2=O)c2ccccc2)cc1	.	.	3.4	36.8	-8.0	.	.	.
CCc1ccc(NC(=O)CCC(=O)Nc2nnc(C(C)C)s2)cc1	3.6	-2.3	-2.3	-1.7	3.3	40.1*	10.1	-3.4
COc1cc(C(CCN2CCCC2)c2c(OC)cc(OC)c3c(C)cc(=O)oc23)cc(OC)c1OC (stereo unspecified)	.	3.6	12.7	2.3	3.8	-7.9	.	.
COc1ccccc1N1C(=O)CC(N2CCN(c3ccc([N+](=O)[O-])cc3)CC2)C1=O (stereo unspecified)	-1.4	-23.6	-12.8	7.1	-5.1	-2.5	.	.
CCOC(=O)N1CCN(C(=O)c2ccc3c(c2)N(CC)CCS3)CC1	3.5	-10.4	34.4	-4.5	45.3	-0.8	.	.
CCc1ccc(CN2CCC(n3nccc3NC(=O)C3CCCC3)CC2)cc1	-3.0	-11.0	7.8	18.4	1.9	10.3	.	.
COc1ccc(N2CCN(S(=O)(=O)c3ccc(C(=O)NCc4ccco4)cc3)CC2)cc1	-1.4	-11.8	-4.6	-3.8	-3.6	38.0*	26.8	3.3
Cc1ccc(C(=O)NC2CC2)cc1S(=O)(=O)N1CCOCC1	.	-2.6	11.4	-8.2	-7.6	.	.	.
SMILES	PfM18AAP inh	ZTA counter	UBC13 inh	Apaf-1 inh	PfG6PD inh	EBNA-1 inh	EBNA-1 confirm	ZTA counter trip
COCC1=C(C(=O)OC)C(c2ccco2)n2ncnc2N1 (stereo unspecified)	6.6	-18.2	-2.9	1.4	-6.0	-3.4	.	.
C#CCOCCOCCOCCNc1nc(N2CCN(C(=O)CCCCCCCCCCNC(=O)Cn3cc(C[C@@H](C)O)nn3)CC2)nc(N2CCN(C(=O)CCCCCCCCCCNC(=O)[C@@H](CCSC)n3cc(CCO)nn3)CC2)n1	.	0.7	26.0	29.6	-1.6	5.2	.	.
O=C(O)c1cc(S(=O)(=O)NC(Cc2c[nH]c3ccccc23)C(=O)O)ccc1Cl (stereo unspecified)	0.2	7.5	-4.3	8.2	-0.3	6.4	.	.
Cc1ccccc1CNC(=O)C1CCN(c2nnc(N3CCCC3=O)s2)CC1	-8.0	-10.4	7.3	-0.3	-9.9	96.3*	-8.3	-0.4
CCn1c(SCC(=O)NCCc2ccccc2)nc2c([nH]c3ccccc32)c1=O	-2.0	11.0	-4.5	-7.3	15.2	41.8*	7.1	6.3
CC(C)(C)NCC(=Cc1ccccc1)C(=O)c1ccccc1	.	.	.	.	15.5	.	.	.
O=C(NCCc1c[nH]c2ccccc12)C1CCC(Cn2c(=S)[nH]c3ccccc3c2=O)CC1 (stereo unspecified)	1.1	15.3	-6.6	21.4	-4.2	28.1*	7.1	-5.5
COc1cccc(NC(=O)C2CCCN(S(=O)(=O)c3ccc(-n4cnnn4)cc3)C2)c1 (stereo unspecified)	-3.1	-13.7	-5.7	5.6	2.5	55.3*	24.0	2.7
COc1ccc(C(=O)N2C(=O)c3ccc(N)cc3C2=O)cc1	-2.7	-11.1	4.4	-20.0	-4.9	34.1*	27.4	-3.9
CCCN1Cc2cccc(C(=O)Nc3ccc(-c4nc5ccccc5[nH]4)cc3)c2C1=O	-0.2	-6.0	0.6	-12.4	-0.9	58.3*	50.7*	3.4
CC(=O)N/C(=C\c1ccccc1)C(=O)OCC(=O)Nc1cc(S(=O)(=O)N(C)C)ccc1Cl	.	.	0.0	-7.6	-21.2	.	.	.
CCc1ccc(/C=C2/C(=O)N(c3ccccc3)C(=S)N2CC(=O)OC)s1	-7.5	7.6	-2.5	2.5	-14.8	41.0*	20.8	0.7
Cc1ccc(S(=O)(=O)N2CCCC(C(=O)Nc3ccc(NC(=O)c4ccccn4)cc3)C2)cc1 (stereo unspecified)	0.7	14.9	9.3	3.9	-10.9	77.7*	30.8*	-9.6
COc1cc(-c2nc3n(n2)C(c2cccc(OC)c2OC)C2=C(CCCC2=O)N3)cc(OC)c1OC (stereo unspecified)	7.0	3.3	12.1	2.3	14.7	84.5*	111.5*	0.3
NS(=O)(=O)c1ccc(NC(=O)COC(=O)/C(=C/c2cccs2)c2cccs2)cc1	9.8	9.9	11.6	-5.6	7.9	63.8*	59.8*	12.8

Assay outcomes as filed in PubChem.
